# ChEMBL document CHEMBL1781884, “Design, synthesis, and structure-activity relationship of tropane muscarinic acetylcholine receptor antagonists” (J Med Chem, 2009)
# Legend:
# [1] = molecular target: T1, Muscarinic acetylcholine receptor M3 (Homo sapiens, UniProt P20309); experiment: Antagonist activity against human M3 receptor expressed in CHO cells assessed as inhibition of acetylcholine-induced calcium mobilization by FLIPR; format: functional, cell-based; conditions: for Kb: read-out: pA2 (converted)
# [2] = molecular target: T1, Muscarinic acetylcholine receptor M3; experiment: Antagonist activity at human muscarinic M3 receptor in human bronchus assessed as potency against carbachol-induced contraction; format: functional; conditions: read-out: pA2 (converted)
# Outline: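 Human bronchial strips (primary, secondary or tertiary airways, obtained at autopsy) mounted in organ baths on force-displacement transducers; preincubated 2 h with antagonist, then given increasing carbachol concentrations; potency expressed as pA2.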
# [3] = molecular target: T2, Muscarinic acetylcholine receptor M2 (Homo sapiens, UniProt P08172); experiment: Displacement of [3H]N-methyl Scopolamine from human muscarinic M2 receptor expressed in CHO cells by scintillation proximity assay; format: cell-based
# T2 sequence (P08172 whole entry): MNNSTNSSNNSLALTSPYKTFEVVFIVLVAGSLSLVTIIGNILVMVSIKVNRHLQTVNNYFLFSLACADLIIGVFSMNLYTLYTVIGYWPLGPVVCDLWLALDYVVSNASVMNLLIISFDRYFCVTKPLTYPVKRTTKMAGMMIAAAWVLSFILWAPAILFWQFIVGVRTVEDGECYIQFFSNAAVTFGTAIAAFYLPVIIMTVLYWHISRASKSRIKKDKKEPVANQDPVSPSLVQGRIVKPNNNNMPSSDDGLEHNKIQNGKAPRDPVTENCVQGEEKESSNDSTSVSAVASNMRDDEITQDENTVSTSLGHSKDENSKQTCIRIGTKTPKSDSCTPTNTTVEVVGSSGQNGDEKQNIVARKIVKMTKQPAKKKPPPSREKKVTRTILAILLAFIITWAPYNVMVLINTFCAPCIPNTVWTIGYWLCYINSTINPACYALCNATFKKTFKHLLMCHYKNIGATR
# Outline: (§1)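 Scintillation proximity binding on membranes from CHO cells expressing human M1, M2 or M3 receptor, competing against 0.5 nM [3H]-N-methylscopolamine; Ki reported, mean of two or more independent assays.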
# [4] = molecular target: T1, Muscarinic acetylcholine receptor M3; experiment: Antagonist activity at human muscarinic M3 receptor in human bronchus assessed as reversal time for 50% of carbachol-induced contraction to return to maximum relaxation at 10 nM; format: functional
# Outline: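 Human bronchial strips from primary, secondary or tertiary airways (autopsy) in organ baths on force-displacement transducers; preincubated 2 h with antagonist at 10 nM, then contracted with increasing carbachol. Antagonist then washed out, tissue superfused with carbachol-containing buffer and tension recovery followed over time; value is minutes to 50% reversal of antagonist blockade (Off t50).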
# [5] = Systemic plasma clearance in rat at 2.5 mg/kg, iv; format: ADME, organism-based; set-up: dose 2.5 mg/kg, route intravenous
# [6] = organism: Mus musculus; experiment: Bronchorelaxant activity in methacholine-induced BALB/c mouse bronchus contraction model assessed as time to 50% loss of maximum protection at 0.5 ug, intranasally; format: functional
# Outline: (§2)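 Balb/C mice (n = 4 per group) dosed intranasally (50 μL, 10% DMSO vehicle); challenged 0.25-48 h later with 30 mg/mL methacholine aerosol for 2 min; Penh recorded over next 5 min, as ratio of post-drug to pre-drug Penh; duration taken as time to 50% loss of maximum protection.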
# [7] = system: Rattus norvegicus; experiment: (§3) Oral bioavailability in rat at 5.8 mg/kg; format: ADME, organism-based; conditions: in vivo, BLD = below limit of detection
# Outline: (§4)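 Rat oral dosing at 5.8 mg/kg; percent bioavailability determined from plasma levels, individual animal values listed because of variability.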
# [8] = molecular target: T1, Muscarinic acetylcholine receptor M3; experiment: Displacement of [3H]N-methyl Scopolamine from human muscarinic M3 receptor expressed in CHO cells by scintillation proximity assay; format: cell-based; outline: as §1
# [9] = system: Mus musculus; experiment: Bronchorelaxant activity in intranasally dosed BALB/c mouse bronchus assessed as inhibition of methacholine-induced contraction; format: functional
# [10] = system: Mus musculus; experiment: Inhibition of methacholine-induced bronchoconstriction in dosed BALB/c mouse assessed as respiratory values at 50 ug, intranasal at 24 hrs; format: functional
# [11] = system: Mus musculus; experiment: Inhibition of methacholine-induced bronchoconstriction in dosed BALB/c mouse assessed as respiratory values at 5 ug, intranasal at 24 hrs; format: functional
# [12] = organism: Mus musculus; experiment: Bronchorelaxant activity in methacholine-induced BALB/c mouse bronchus contraction model assessed as time to 50% loss of maximum protection at 5 ug, intranasally; format: functional; outline: as §2
# [13] = Systemic plasma clearance in rat at 2.8 mg/kg, iv; format: ADME, organism-based; set-up: dose 2.8 mg/kg, route intravenous
# [14] = molecular target: T3, Muscarinic acetylcholine receptor M1 (Homo sapiens, UniProt P11229); experiment: Displacement of [3H]N-methyl Scopolamine from human muscarinic M1 receptor expressed in CHO cells by scintillation proximity assay; format: cell-based; outline: as §1
# T3 sequence (P11229 whole entry): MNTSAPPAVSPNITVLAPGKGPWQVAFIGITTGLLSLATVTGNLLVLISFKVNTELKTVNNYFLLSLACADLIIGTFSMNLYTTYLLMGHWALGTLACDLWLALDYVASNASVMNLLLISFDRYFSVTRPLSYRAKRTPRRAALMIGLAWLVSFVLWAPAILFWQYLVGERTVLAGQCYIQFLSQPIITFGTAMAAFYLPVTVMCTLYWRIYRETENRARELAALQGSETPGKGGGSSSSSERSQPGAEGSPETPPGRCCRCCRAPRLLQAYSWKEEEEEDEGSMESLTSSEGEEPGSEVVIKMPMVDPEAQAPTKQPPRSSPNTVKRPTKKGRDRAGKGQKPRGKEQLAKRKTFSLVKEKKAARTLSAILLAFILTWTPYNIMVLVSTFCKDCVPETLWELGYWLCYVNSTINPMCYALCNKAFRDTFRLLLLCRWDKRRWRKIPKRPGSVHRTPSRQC
# [15] = as §3; format: ADME, organism-based; conditions: in vivo; outline: as §4
SMILES,IC50 [1] [nM],Kb [1] [nM],further results
CCC(O)(C[C@H]1C[C@H]2CC[C@@H](C1)N2C)c1ccccc1 (some centres not stated),135,–,–
C[N+]1(C)[C@@H]2CC[C@H]1C[C@@H](CC(C#N)(c1ccccc1)c1ccccc1)C2.[Br-],–,–,Kb [2]: 0.1 nM; Ki [3]: 0.17 nM; TIME [4]: 1.42 h; clearance [5]: 74 mL/min/kg; Time [6]: >24 h; F [7]: BLD; Ki [8]: 0.06 nM; ED50 [9]: 0.01 µg
Cc1cc(C(O)(C[C@H]2C[C@H]3CC[C@@H](C2)[N+]3(C)C)c2csc(C)c2)cs1,65,–,–
Cc1ccc(F)cc1C(O)(C[C@H]1C[C@H]2CC[C@@H](C1)[N+]2(C)C)c1cc(F)ccc1C,37,–,–
C[N+]1(C)[C@@H]2CC[C@H]1C[C@@H](CC(O)(c1cc(F)cc(F)c1)c1cc(F)cc(F)c1)C2,112,–,–
CN1[C@@H]2CC[C@H]1C[C@@H](CC(O)(c1cccs1)c1cccs1)C2,< 10,2.51,inhibition (INH) [10]: >10%
C[N+]1(C)[C@@H]2CC[C@H]1C[C@@H](CC(O)(c1ccccc1)c1ccccc1)C2.[Br-],–,–,inhibition (INH) [10]: 62%
C[N+]1(C)[C@@H]2CC[C@H]1C[C@@H](CC(O)(c1cccc(Cl)c1)c1cccc(Cl)c1)C2,25,–,–
Cc1ccccc1C(=C[C@H]1C[C@H]2CC[C@@H](C1)[N+]2(C)C)c1ccccc1C.[Br-],< 10,0.1,inhibition (INH) [11]: 91%
C[N+]1(C)[C@@H]2CC[C@H]1C[C@@H](CC(O)(c1ccc(F)c(F)c1)c1ccc(F)c(F)c1)C2,290,–,–
Cc1ccccc1C(O)(C[C@H]1C[C@H]2CC[C@@H](C1)[N+]2(C)C)c1ccccc1C.[Br-],10,5.01,inhibition (INH) [11]: 34%
C[N+]1(C)[C@@H]2CC[C@H]1C[C@@H](CC(O)(c1ccsc1)c1ccsc1)C2,17,–,–
C[N+]1(C)[C@@H]2CC[C@H]1C[C@@H](C=C(c1ccccc1)c1ccccc1)C2.[Br-],< 10,5.01,inhibition (INH) [10]: 76%
C[N+]1(C)[C@@H]2CC[C@H]1C[C@@H](CC(O)(c1cccs1)c1cccs1)C2.[Br-],< 10,2.51,inhibition (INH) [11]: 19%
C[N+]1(C)[C@@H]2CC[C@H]1C[C@@H](CC(O)(c1ccc(Cl)cc1)c1ccc(Cl)cc1)C2,74,–,–
C[N+]1(C)[C@@H]2CC[C@H]1C[C@@H](CC(O)(c1cccc(F)c1)c1cccc(F)c1)C2,11,10,–

SMILES,IC50 [1] [nM],Kb [1] [nM],further results
Cc1ccccc1C(O)(C[C@H]1C[C@H]2CCC[C@@H](C1)[N+]2(C)C)c1ccccc1C,23,–,–
COc1ccc(C(O)(C[C@H]2C[C@H]3CC[C@@H](C2)[N+]3(C)C)c2ccc(OC)cc2)cc1,> 10000,–,–
CN1[C@@H]2CC[C@H]1C[C@@H](CC(O)(c1ccccc1)c1ccccn1)C2 (some centres not stated),19,–,–
C[N+]1(C)[C@@H]2CCC[C@H]1C[C@H](C=C(c1cccs1)c1cccs1)C2.[Br-],< 10,1,inhibition (INH) [11]: 49%
C[N+]1(C)[C@@H]2CC[C@H]1C[C@@H](CC(CO)(c1ccccc1)c1ccccc1)C2,–,3.98,–
COc1ccccc1C(O)(C[C@H]1C[C@H]2CC[C@@H](C1)[N+]2(C)C)c1ccccc1OC,> 10000,–,–
CN1[C@@H]2CC[C@H]1C[C@@H](CC(C(N)=O)(c1ccccc1)c1ccccc1)C2,< 10,0.1,inhibition (INH) [11]: >10%
CN1[C@@H]2CC[C@H]1C[C@@H](C(O)(c1ccccc1)c1ccccc1)C2,1500,–,–
CN1[C@@H]2CC[C@H]1C[C@@H](CCC(O)(c1ccccc1)c1ccccc1)C2,134,–,–
CN1[C@@H]2CC[C@H]1C[C@@H](CC(O)(c1ccccc1)c1ccccc1)C2,973,–,inhibition (INH) [10]: >10%
C[N+]1(C)[C@@H]2CCC[C@H]1C[C@@H](CC(O)(c1cccs1)c1cccs1)C2.[I-],< 10,2,inhibition (INH) [11]: 44%
C[N+]1(C)[C@@H]2CC[C@H]1C[C@@H](C=C(c1cccs1)c1cccs1)C2.[Br-],< 10,0.1,Kb [2]: 1 nM; Time [12]: 24 h; Ki [3]: 0.73 nM; clearance [13]: 85 mL/min/kg; TIME [4]: 0.983 h; Ki [14]: 0.38 nM; bioavailability [15]: 2.4%; Ki [8]: 0.45 nM; ED50 [9]: 0.2 µg; inhibition (INH) [11]: 72%
Cc1c(F)cccc1C(O)(C[C@H]1C[C@H]2CC[C@@H](C1)[N+]2(C)C)c1cccc(F)c1C,65,–,–
C[N+]1(C)[C@@H]2CC[C@H]1C[C@@H](CC(C(N)=O)(c1ccccc1)c1ccccc1)C2.[I-],< 10,0.126,inhibition (INH) [11]: 90%
CN1[C@@H]2CC[C@H]1C[C@@H](CC(C#N)(c1ccccc1)c1ccccc1)C2,–,0.316,–
C[N+]1(C)[C@@H]2CCC[C@H]1C[C@H](CC(O)(c1ccccc1)c1ccccc1)C2.[Br-],< 10,1.58,inhibition (INH) [11]: 34%
